Assay results as given in ChEMBL document CHEMBL1765070, “Structure-based design of potent and selective 3-phosphoinositide-dependent kinase-1 (PDK1) inhibitors” (J Med Chem, 2011).
Each block holds one compound with its values, some of them ahead of it.

Experiments:
TGF-beta receptor type-1 = molecular target: T1, TGF-beta receptor type-1 (Homo sapiens, UniProt P36897); assay: Inhibition of ALK5
T1 sequence (P36897 whole entry): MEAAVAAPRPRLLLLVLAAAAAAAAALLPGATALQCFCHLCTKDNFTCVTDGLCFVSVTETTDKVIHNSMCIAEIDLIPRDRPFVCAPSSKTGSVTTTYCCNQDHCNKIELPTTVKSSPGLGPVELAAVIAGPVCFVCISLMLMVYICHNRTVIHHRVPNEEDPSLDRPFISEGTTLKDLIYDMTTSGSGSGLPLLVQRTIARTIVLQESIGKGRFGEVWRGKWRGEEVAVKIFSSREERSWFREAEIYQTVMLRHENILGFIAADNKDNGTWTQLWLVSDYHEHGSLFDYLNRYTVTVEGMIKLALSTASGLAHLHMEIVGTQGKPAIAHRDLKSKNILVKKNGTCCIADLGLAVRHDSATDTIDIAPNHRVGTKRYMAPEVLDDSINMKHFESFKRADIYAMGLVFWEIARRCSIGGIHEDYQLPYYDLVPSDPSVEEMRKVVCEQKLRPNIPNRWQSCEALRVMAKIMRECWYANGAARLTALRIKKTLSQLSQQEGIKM

K562 = assay: Antiproliferative activity against human K562 cells; format: functional, cell-based
OCI-AML2 = assay: Antiproliferative activity against human OCI-AML2 cells; format: functional, cell-based
[1] = Antiproliferative activity against human OCI-AML3 cells; format: functional, cell-based; details: OCI-AML-3
HEL = assay: Antiproliferative activity against human HEL 92.1.7 cells; format: functional, cell-based
[2] = Antiproliferative activity against human F-36P cells; format: functional, cell-based
[3] = molecular target: Serine/threonine-protein kinase Sgk2 (Homo sapiens) (UniProt Q9HBY8); assay: Inhibition of human SGK2 assessed as residual activity at 10 uM
[4] = molecular target: 3-phosphoinositide-dependent protein kinase 1 (Homo sapiens) (UniProt O15530); assay: Inhibition of human PDK1 assessed as residual activity at 10 uM
[5] = molecular target: cAMP-dependent protein kinase catalytic subunit PRKX (Homo sapiens) (UniProt P51817); assay: Inhibition of human PrKX assessed as residual activity at 10 uM
[6] = molecular target: Ribosomal protein S6 kinase alpha-6 (Homo sapiens) (UniProt Q9UK32); assay: Inhibition of human RSK4 assessed as residual activity at 10 uM
[7] = molecular target: Serine/threonine-protein kinase Sgk1 (Homo sapiens) (UniProt O00141); assay: Inhibition of human SGK assessed as residual activity at 10 uM
[8] = molecular target: NUAK family SNF1-like kinase 1 (Homo sapiens) (UniProt O60285); assay: Inhibition of human ARK5 assessed as residual activity at 10 uM
[9] = molecular target: Rho-associated protein kinase 2 (Rattus norvegicus) (UniProt Q62868); assay: Inhibition of rat ROCK2 assessed as residual activity at 10 uM
[10] = molecular target: Death-associated protein kinase 3 (Homo sapiens) (UniProt O43293); assay: Inhibition of human ZIPK assessed as residual activity at 10 uM
[11] = molecular target: RAC-gamma serine/threonine-protein kinase (Homo sapiens) (UniProt Q9Y243); assay: Inhibition of human PKBgamma assessed as residual activity at 10 uM
[12] = molecular target: Serine/threonine-protein kinase 17A (Homo sapiens) (UniProt Q9UEE5); assay: Inhibition of human DRAK1 assessed as residual activity at 10 uM
[13] = molecular target: Rho-associated protein kinase 2 (Homo sapiens) (UniProt O75116); assay: Inhibition of human ROCK2 assessed as residual activity at 10 uM
[14] = molecular target: Ribosomal protein S6 kinase alpha-3 (Homo sapiens) (UniProt P51812); assay: Inhibition of human RSK2 assessed as residual activity at 10 uM
[15] = molecular target: Serine/threonine-protein kinase Chk2 (Homo sapiens) (UniProt O96017); assay: Inhibition of human CHK2 assessed as residual activity at 10 uM
[16] = molecular target: Serine/threonine-protein kinase BRSK1 (Homo sapiens) (UniProt Q8TDC3); assay: Inhibition of human BRSK1 assessed as residual activity at 10 uM
[17] = molecular target: Ribosomal protein S6 kinase alpha-1 (Rattus norvegicus) (UniProt Q63531); assay: Inhibition of rat RSK1 assessed as residual activity at 10 uM
[18] = molecular target: Serine/threonine-protein kinase NLK (Homo sapiens) (UniProt Q9UBE8); assay: Inhibition of human NLK assessed as residual activity at 10 uM
[19] = test system: Hepatocyte growth factor receptor (Homo sapiens), P08581 [D1246H]; assay: Inhibition of human MET D1246H mutant assessed as residual activity at 10 uM
[20] = molecular target: Serine/threonine-protein kinase BRSK2 (Homo sapiens) (UniProt Q8IWQ3); assay: Inhibition of human BRSK2 assessed as residual activity at 10 uM
[21] = molecular target: Proto-oncogene tyrosine-protein kinase receptor Ret (Homo sapiens) (UniProt P07949); assay: Inhibition of human RET assessed as residual activity at 10 uM
[22] = molecular target: Ribosomal protein S6 kinase alpha-1 (Homo sapiens) (UniProt Q15418); assay: Inhibition of human RSK1 assessed as residual activity at 10 uM
[23] = test system: Hepatocyte growth factor receptor (Homo sapiens), P08581 [Y1248H]; assay: Inhibition of human MET Y1248H assessed as residual activity at 10 uM
[24] = molecular target: RAC-alpha serine/threonine-protein kinase (Homo sapiens, UniProt P31749); assay: Inhibition of AKT1
[25] = molecular target: Mitogen-activated protein kinase kinase kinase 5 (Homo sapiens, UniProt Q99683); assay: Inhibition of ASK1
[26] = molecular target: Glycogen synthase kinase-3 beta (Homo sapiens, UniProt P49841); assay: Inhibition of GSK3B
[27] = molecular target: Inhibitor of nuclear factor kappa-B kinase subunit alpha (Homo sapiens, UniProt O15111); assay: Inhibition of IKK1
[28] = molecular target: Phosphatidylinositol 4,5-bisphosphate 3-kinase catalytic subunit gamma isoform (Homo sapiens, UniProt P48736); assay: Inhibition of PI3Kgamma
[29] = molecular target: Tyrosine-protein kinase SYK (Homo sapiens, UniProt P43405); assay: Inhibition of SYK
[30] = molecular target: Vascular endothelial growth factor receptor 2 (Homo sapiens, UniProt P35968); assay: Inhibition of VEGFR2
[31] = AUC in SCID mouse xenografted with human OCI-AML-2 cells at 100 mg/kg, ip administered as a single dose by LC/MS/MS analysis; format: ADME, organism-based; set-up: dose 100 mg/kg, route intraperitoneal; details: in vivo
Summary of the method: (§1)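 SCID mice with subcutaneous OCI-AML2 xenografts (~500-600 mm3) received a single 100 mg/kg ip dose in 1% DMSO, 20% PEG400, pH 4.2. hIGF-I was injected iv at 3 or 6 h, with blood and tumor taken 10 min after. Compound levels were measured by LC/MS/MS.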

[32] = Cmax in SCID mouse xenografted with human OCI-AML-2 cells at 100 mg/kg, ip administered as a single dose by LC/MS/MS analysis; format: ADME, organism-based; set-up: dose 100 mg/kg, route intraperitoneal; details: in vivo; summary of the method: as §1
Mus musculus [33] = assay: Inhibition of PDK1-mediated AKT phosphorylation at Thr308 residue in human OCI-AML-2 cells xenografted in SCID mouse at 100 mg/kg, ip after 6 hrs by LC/MS/MS analysis; details: OCI-AML2, ip, read-out: INH
Mus musculus [34] = assay: Inhibition of PDK1-mediated AKT phosphorylation at Thr308 residue in human OCI-AML-2 cells xenografted in SCID mouse at 100 mg/kg, ip after 3 hrs by LC/MS/MS analysis; details: OCI-AML2, ip, read-out: INH
Mus musculus [35] = assay: Inhibition of PDK1-mediated RSK phosphorylation at Ser221 residue in human OCI-AML-2 cells xenografted in SCID mouse at 100 mg/kg, ip after 3 hrs by LC/MS/MS analysis; details: OCI-AML2, ip, read-out: INH
Mus musculus [36] = assay: Inhibition of PDK1-mediated RSK phosphorylation at Ser221 residue in human OCI-AML-2 cells xenografted in SCID mouse at 100 mg/kg, ip after 6 hrs by LC/MS/MS analysis; details: OCI-AML2, ip, read-out: INH
[37] = molecular target: Ribosomal protein S6 kinase alpha-2 (Homo sapiens) (UniProt Q15349); assay: Inhibition of human RSK3 assessed as residual activity at 10 uM
[38] = molecular target: Protein kinase C zeta type (Homo sapiens) (UniProt Q05513); assay: Inhibition of human PKCzeta assessed as residual activity at 10 uM
[39] = molecular target: T2, 3-phosphoinositide-dependent protein kinase 1 (Homo sapiens, UniProt O15530); assay: Inhibition of PDK1
T2 sequence (O15530 whole entry): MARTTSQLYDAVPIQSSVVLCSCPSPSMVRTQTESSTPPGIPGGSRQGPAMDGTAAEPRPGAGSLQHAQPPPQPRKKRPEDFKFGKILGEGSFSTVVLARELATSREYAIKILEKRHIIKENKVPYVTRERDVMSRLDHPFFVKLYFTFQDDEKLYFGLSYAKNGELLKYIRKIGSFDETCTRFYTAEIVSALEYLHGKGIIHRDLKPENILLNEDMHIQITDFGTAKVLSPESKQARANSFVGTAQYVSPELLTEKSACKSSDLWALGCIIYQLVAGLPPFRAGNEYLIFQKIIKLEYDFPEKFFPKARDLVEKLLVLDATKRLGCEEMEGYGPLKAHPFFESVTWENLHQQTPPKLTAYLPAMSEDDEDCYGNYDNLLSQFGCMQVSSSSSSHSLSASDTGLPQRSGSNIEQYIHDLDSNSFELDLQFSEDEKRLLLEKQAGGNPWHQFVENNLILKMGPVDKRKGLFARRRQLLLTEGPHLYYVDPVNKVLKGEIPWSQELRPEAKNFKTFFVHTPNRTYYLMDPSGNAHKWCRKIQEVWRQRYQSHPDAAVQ

Aurora kinase A = molecular target: T3, Aurora kinase A (Homo sapiens, UniProt O14965); assay: Inhibition of aurora A
T3 sequence (O14965 whole entry): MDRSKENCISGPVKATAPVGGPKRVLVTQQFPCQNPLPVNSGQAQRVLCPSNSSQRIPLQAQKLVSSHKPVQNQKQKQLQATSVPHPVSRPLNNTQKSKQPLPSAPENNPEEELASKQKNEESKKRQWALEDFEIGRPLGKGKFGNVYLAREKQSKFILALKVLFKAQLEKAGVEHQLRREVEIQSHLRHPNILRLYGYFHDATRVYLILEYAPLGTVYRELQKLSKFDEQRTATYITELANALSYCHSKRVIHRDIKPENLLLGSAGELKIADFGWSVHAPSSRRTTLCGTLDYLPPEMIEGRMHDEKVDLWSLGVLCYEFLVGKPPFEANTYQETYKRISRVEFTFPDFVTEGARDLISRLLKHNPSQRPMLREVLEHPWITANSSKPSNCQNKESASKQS

Aurora kinase B = Aurora kinase B (Homo sapiens, UniProt Q96GD4); assay: Inhibition of aurora B
[40] = molecular target: Rho-associated protein kinase 1 (Homo sapiens, UniProt Q13464); assay: Inhibition of ROCK1
[41] = molecular target: T2, 3-phosphoinositide-dependent protein kinase 1; assay: Inhibition of PDK1-mediated AKT phosphorylation at Thr308 residue in human PC3 cells by ELISA; format: cell-based, PC-3
[42] = molecular target: T2, 3-phosphoinositide-dependent protein kinase 1; assay: Inhibition of PDK1-mediated RSK phosphorylation at Ser221 residue in human PC3 cells by ELISA; format: cell-based, PC-3

Sequence of Serine/threonine-protein kinase 17A (Homo sapiens) (Q9UEE5 whole entry): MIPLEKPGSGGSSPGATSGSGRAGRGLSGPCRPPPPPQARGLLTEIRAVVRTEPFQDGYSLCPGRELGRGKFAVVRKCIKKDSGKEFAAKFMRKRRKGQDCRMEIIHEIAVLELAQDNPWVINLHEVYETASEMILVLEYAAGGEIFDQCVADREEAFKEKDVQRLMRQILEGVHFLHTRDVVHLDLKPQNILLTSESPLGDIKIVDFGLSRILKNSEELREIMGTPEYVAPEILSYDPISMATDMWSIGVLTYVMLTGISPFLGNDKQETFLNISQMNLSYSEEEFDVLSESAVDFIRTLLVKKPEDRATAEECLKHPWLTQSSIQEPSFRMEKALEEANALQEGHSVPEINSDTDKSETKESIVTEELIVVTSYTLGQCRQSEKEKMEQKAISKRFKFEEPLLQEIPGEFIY
Sequence of Ribosomal protein S6 kinase alpha-2 (Homo sapiens) (Q15349 whole entry): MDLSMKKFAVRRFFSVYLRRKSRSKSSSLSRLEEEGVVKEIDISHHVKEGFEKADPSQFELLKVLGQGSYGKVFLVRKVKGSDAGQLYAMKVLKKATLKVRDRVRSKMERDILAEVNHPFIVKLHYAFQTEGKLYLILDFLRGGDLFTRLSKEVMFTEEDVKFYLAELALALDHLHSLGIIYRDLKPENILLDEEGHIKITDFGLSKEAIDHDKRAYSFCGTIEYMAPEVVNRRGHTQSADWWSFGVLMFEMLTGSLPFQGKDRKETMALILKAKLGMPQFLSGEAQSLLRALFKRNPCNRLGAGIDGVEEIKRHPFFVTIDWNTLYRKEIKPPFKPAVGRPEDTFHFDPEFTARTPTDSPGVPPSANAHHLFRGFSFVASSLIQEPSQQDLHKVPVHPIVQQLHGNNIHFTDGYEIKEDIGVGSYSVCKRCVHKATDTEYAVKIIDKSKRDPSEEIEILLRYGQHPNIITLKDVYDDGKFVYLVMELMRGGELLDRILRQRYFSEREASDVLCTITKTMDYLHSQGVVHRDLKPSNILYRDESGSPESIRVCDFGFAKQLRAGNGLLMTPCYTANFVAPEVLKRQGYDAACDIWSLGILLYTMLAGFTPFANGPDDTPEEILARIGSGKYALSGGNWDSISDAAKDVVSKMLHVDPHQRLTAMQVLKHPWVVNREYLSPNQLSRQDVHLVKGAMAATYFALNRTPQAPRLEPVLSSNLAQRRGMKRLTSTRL
Sequence of Serine/threonine-protein kinase BRSK1 (Homo sapiens) (Q8TDC3 whole entry): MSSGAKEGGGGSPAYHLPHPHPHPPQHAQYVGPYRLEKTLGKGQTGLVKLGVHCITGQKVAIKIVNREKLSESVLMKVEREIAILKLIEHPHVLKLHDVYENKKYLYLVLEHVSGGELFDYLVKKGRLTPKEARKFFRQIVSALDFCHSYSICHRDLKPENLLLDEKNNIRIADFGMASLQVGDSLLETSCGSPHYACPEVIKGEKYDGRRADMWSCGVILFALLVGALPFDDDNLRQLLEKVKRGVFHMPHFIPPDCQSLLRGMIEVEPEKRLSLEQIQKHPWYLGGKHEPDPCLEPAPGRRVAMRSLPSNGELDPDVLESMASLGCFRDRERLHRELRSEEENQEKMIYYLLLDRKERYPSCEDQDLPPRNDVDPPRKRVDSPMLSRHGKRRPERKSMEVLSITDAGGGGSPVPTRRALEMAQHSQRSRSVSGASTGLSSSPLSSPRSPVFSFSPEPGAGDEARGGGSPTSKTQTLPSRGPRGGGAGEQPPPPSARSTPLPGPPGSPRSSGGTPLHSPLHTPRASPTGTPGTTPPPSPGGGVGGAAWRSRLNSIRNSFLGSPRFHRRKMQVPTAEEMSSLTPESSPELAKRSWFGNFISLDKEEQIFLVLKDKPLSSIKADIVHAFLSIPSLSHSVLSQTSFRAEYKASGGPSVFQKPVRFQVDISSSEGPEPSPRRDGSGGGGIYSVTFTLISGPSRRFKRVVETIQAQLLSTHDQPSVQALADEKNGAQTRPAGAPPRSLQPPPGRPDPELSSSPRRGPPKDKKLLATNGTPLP
Sequence of Proto-oncogene tyrosine-protein kinase receptor Ret (Homo sapiens) (P07949 whole entry): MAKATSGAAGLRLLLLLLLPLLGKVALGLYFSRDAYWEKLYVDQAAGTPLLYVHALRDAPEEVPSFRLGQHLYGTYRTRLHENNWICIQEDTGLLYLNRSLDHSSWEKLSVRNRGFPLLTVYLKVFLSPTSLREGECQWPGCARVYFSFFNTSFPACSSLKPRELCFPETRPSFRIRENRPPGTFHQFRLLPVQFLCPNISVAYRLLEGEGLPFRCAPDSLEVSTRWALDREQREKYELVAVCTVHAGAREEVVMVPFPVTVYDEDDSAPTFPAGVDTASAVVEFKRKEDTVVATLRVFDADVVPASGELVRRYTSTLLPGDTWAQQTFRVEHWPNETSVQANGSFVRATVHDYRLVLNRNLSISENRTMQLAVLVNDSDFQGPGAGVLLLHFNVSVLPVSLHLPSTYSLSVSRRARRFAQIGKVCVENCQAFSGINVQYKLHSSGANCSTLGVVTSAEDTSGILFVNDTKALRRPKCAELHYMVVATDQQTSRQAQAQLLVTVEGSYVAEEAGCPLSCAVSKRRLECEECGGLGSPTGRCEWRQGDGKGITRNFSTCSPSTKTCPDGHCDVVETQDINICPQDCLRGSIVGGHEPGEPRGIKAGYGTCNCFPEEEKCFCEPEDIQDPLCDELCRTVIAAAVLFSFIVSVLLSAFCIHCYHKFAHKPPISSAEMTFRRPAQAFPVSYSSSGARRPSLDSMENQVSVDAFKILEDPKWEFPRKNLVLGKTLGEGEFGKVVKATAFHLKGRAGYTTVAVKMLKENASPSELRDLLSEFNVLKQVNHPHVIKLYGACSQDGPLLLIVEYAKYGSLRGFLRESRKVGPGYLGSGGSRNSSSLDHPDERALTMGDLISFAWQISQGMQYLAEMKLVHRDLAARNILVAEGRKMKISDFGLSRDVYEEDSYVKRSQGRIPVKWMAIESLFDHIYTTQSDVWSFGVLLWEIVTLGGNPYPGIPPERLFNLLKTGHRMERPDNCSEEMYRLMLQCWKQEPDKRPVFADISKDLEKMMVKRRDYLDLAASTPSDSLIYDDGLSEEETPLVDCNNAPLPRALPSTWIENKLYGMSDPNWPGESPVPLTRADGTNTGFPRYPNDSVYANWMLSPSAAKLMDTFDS
Sequence of Rho-associated protein kinase 2 (Rattus norvegicus) (Q62868 whole entry, looked up): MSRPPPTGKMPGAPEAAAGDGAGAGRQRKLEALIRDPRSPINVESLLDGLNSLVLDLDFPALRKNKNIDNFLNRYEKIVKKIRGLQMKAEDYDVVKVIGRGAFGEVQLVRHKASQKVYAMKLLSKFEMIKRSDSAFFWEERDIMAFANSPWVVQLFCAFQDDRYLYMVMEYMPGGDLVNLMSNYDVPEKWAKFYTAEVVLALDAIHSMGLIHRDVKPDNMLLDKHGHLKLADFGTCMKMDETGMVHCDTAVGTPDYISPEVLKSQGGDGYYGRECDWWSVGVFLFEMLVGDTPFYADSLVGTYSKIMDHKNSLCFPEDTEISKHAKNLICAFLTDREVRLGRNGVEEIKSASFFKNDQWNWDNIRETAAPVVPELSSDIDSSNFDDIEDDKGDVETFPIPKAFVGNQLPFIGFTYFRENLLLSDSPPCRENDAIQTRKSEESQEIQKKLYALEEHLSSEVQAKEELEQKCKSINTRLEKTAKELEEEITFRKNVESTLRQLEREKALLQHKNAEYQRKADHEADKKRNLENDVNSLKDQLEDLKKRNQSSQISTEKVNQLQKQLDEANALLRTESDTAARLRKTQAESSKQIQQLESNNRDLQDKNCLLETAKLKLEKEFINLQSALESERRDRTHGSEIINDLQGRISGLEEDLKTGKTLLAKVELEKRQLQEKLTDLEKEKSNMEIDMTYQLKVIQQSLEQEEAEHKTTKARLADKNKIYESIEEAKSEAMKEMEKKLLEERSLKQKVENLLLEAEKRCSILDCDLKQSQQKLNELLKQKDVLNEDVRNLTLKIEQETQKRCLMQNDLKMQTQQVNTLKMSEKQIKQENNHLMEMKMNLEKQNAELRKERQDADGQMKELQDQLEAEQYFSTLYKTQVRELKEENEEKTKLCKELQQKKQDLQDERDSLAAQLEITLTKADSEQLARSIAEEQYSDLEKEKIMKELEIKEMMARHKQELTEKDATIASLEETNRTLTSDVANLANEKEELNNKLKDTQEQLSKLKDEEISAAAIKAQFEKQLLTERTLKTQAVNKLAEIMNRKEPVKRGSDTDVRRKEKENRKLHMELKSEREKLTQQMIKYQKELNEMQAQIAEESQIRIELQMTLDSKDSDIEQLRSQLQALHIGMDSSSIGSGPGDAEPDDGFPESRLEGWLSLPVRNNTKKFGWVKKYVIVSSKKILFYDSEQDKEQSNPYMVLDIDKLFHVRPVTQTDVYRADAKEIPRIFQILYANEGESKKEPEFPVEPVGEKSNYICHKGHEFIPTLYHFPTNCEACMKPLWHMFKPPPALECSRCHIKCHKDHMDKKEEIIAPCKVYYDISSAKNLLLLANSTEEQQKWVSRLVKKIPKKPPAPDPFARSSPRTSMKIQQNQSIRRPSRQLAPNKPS
Sequence of RAC-gamma serine/threonine-protein kinase (Homo sapiens) (Q9Y243 whole entry): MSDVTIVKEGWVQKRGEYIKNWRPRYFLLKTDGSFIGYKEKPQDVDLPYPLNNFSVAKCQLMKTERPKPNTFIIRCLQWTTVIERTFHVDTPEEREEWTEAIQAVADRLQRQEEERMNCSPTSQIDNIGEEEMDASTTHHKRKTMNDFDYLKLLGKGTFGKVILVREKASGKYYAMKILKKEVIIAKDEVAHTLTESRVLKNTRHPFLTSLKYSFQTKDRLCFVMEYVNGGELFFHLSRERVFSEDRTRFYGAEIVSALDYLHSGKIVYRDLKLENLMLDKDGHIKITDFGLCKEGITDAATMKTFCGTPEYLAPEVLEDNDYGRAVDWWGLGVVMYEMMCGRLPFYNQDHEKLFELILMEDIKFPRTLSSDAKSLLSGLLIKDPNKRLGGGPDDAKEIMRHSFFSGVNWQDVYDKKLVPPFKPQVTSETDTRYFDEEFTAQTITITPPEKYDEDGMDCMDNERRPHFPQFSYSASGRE

IC50 (TGF-beta receptor type-1; read-out: IC50): > 10 µM
IC50 (TGF-beta receptor type-1; read-out: pIC50 (converted)): > 10 µM
IC50 (K562): 18 µM
IC50 (OCI-AML2): 350 nM
Activity [3]: -2%
Activity [4]: 0%
Activity [5]: 4%
Activity [6]: 12%
Activity [7]: 13%
Activity [8]: 16%
Activity [9]: 17%
Activity [11]: 22%
Activity [12]: 23%
Activity [13]: 26%
Activity [14]: 28%
Activity [15]: 29%
Activity [16]: 33%
Activity [17]: 34%
Activity [18]: 38%
Activity [19]: 43%
Activity [20]: 44%
Activity [21]: 46%
Activity [22]: 46%
Activity [23]: 49%
IC50 [24]: > 10 µM
IC50 [25]: > 27.5 µM
IC50 [26]: > 25.1 µM
IC50 [27]: > 25.1 µM
IC50 [28]: 25.1 µM
IC50 [29]: > 25.1 µM
IC50 [30]: > 10 µM
AUC [31]: 31400 ng·h/mL
Cmax [32]: 4510 ng/mL
Activity [37]: 14%
Activity [38]: 29%
Structure (SMILES): CNc1nc(-c2ccc3c(N)n[nH]c3c2)cc(N2C[C@@H](C(=O)NC3CCCCC3)CC[C@H]2C)n1
IC50 [1]: 520 nM
IC50 (HEL): > 30 µM
IC50 [2]: 280 nM
Activity [10]: 21%
inhibition in vivo at 100 mg/kg (Mus musculus [33]): 29%
inhibition in vivo at 100 mg/kg (Mus musculus [34]): 58%
inhibition in vivo at 100 mg/kg (Mus musculus [35]): 57%
inhibition in vivo at 100 mg/kg (Mus musculus [36]): 71%

IC50 [39]: 3.16 nM
IC50 (Aurora kinase A): 7.94 µM
IC50 (Aurora kinase B): 1580 nM
IC50 (TGF-beta receptor type-1; read-out: pIC50 (converted)): > 10 µM
IC50 [40]: 3.16 µM
IC50 [41]: 57 nM
IC50 [42]: 88 nM
Structure (SMILES): CC[C@@H]1CO[C@H](C(=O)Nc2ccccc2)CN1c1cc(-c2ccc3c(N)n[nH]c3c2)nc(NC)n1
